Structures are written as SMILES.

Molecular target in one experiment: not listed separately
Briefly: Inhibition of HIV1 recombinant integrase.
Conditions: not given
The arrangement: species or system Human immunodeficiency virus 1. The gist of the method:
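Strand-transfer scintillation proximity readout. 5 pmol biotin-labeled substrate DNA bound to 100 μg streptavidin SPA beads. Recombinant integrase (0.26 ng) loaded onto the beads for 90 min at 37 °C, and unbound enzyme washed off. Inhibitors then added with 0.1 fmol 33P-labeled target DNA. Reaction stopped with EDTA (10 mM final). Integration measured as scintillation CPM.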
On to `Cc1ccccc1CNC(=O)/C=C(\O)C(=O)O`, for which the IC50 was 1300 nM.

For the molecule `O=C(/C=C(\O)C(=O)O)NCc1cc(F)cc(F)c1`, the IC50 is 1700 nM.

Turning to `O=C(/C=C(\O)C(=O)O)NCc1ccc([N+](=O)[O-])cc1`, the IC50 came to 2100 nM.

`O=C(/C=C(\O)C(=O)O)NCc1cccc(Cl)c1Cl`: the IC50 worked out at 200 nM.

Regarding `O=C(/C=C(\O)C(=O)O)NCc1ccccc1`, the IC50 is 300 nM.

Consider `O=C(/C=C(\O)C(=O)O)NCc1cccc(F)c1`, for which the IC50 turned out to be 1200 nM.

For `O=C(/C=C(\O)C(=O)O)NCc1ccc(F)cc1`, the IC50 amounted to 200 nM.

In the case of `CN(Cc1ccc(F)cc1)C(=O)/C=C(\O)C(=O)O`, the half-maximal inhibitory concentration (IC50) was found to be 110 nM.

Turning to `O=C(/C=C(\O)C(=O)O)NCc1cccc(Cl)c1`, the half-inhibitory concentration (IC50) turned out to be 600 nM.

Regarding `CC(C)(C)c1ccc(CNC(=O)/C=C(\O)C(=O)O)cc1`, the IC50 turned out to be 180000 nM.

On to `COc1ccc(CNC(=O)/C=C(\O)C(=O)O)c(OC)c1`, for which the IC50 came to 7500 nM.

In the case of `COc1ccc(CNC(=O)/C=C(\O)C(=O)O)cc1Cl`, the IC50 worked out at 300 nM.

`Cc1ccc(CNC(=O)/C=C(\O)C(=O)O)cc1F`: the IC50 came to 200 nM.

As to `Cc1ccc(CNC(=O)/C=C(\O)C(=O)O)cc1`, the IC50 was determined as 1400 nM.

`COc1ccccc1CNC(=O)/C=C(\O)C(=O)O`: the IC50 is 500 nM.

With `C[C@@H](NC(=O)/C=C(\O)C(=O)O)c1ccccc1`, the IC50 was over 300000 nM.

Take `C[C@H](NC(=O)/C=C(\O)C(=O)O)c1ccccc1`: the concentration for half-maximal inhibition (IC50) was determined as 24000 nM.

On to `COc1cccc(CNC(=O)/C=C(\O)C(=O)O)c1`, for which the IC50 was 2400 nM.

On to `COc1ccc(CNC(=O)/C=C(\O)C(=O)O)cc1`, for which the IC50 turned out to be 4200 nM.

Turning to `O=C(/C=C(\O)C(=O)O)NCc1ccc(Cl)nc1`, the IC50 was determined as 700 nM.

With `O=C(/C=C(\O)C(=O)O)NCc1ccccc1F`, the IC50 turned out to be 1800 nM.

Turning to `CC(NC(=O)/C=C(\O)C(=O)O)c1ccc(F)cc1` (centres undefined), the IC50 was found to be 3000 nM.

Turning to `O=C(/C=C(\O)C(=O)O)NCc1ccccc1Cl`, the IC50 turned out to be 1700 nM.

As for `O=C(/C=C(\O)C(=O)O)NCc1ccc(Cl)cc1`, the 50% inhibitory concentration (IC50) is 1100 nM.

As to `O=C(/C=C(\O)C(=O)O)NCc1ccc(C(F)(F)F)cc1`, the IC50 was 9000 nM.

In the case of `Cc1cccc(CNC(=O)/C=C(\O)C(=O)O)c1`, the IC50 is 300 nM.

The subject of a further experiment is Human immunodeficiency virus 1. Briefly: Antiviral activity against luciferase containing HIV1 NL4-3 virus in MT2 cells. Type of experiment: functional, organism-based. As to conditions: Human immunodeficiency virus 1, NL4-3, MT2.
In turn, `CC1(C)OC(=O)/C(=C/C(=O)NCc2ccc(F)cc2)O1` gave an EC50 of 1200 nM.

As for `O=C(/C=C(\O)C(=O)O)NCc1ccc(F)cc1`, the EC50 was 5900 nM.

Turning to `CN(Cc1ccc(F)cc1)C(=O)/C=C(\O)C(=O)O`, the half-maximal effective concentration (EC50) amounted to 600 nM.

As a reminder, the IC50 is the midpoint of a concentration-inhibition curve. One may read the EC50 as the concentration that produces a half-maximal response.

The values are drawn from ChEMBL document CHEMBL1140689, “Benzyl amide-ketoacid inhibitors of HIV-integrase” (Bioorg Med Chem Lett, 2007).
